Experimental data reported in ChEMBL document CHEMBL4020725, “Design and synthesis of novel xanthine derivatives as potent and selective A2B adenosine receptor antagonists for the treatment of chronic inflammatory airway diseases” (Eur J Med Chem, 2017).

What was measured:
[1] = molecular target: T1, Adenosine receptor A1 (Homo sapiens) (UniProt P30542); experiment: Displacement of [3H]-DPCPX from human adenosine A1 receptor expressed in HEK293 cell membranes at 0.1 uM after 90 mins relative to control
T1 sequence (whole entry): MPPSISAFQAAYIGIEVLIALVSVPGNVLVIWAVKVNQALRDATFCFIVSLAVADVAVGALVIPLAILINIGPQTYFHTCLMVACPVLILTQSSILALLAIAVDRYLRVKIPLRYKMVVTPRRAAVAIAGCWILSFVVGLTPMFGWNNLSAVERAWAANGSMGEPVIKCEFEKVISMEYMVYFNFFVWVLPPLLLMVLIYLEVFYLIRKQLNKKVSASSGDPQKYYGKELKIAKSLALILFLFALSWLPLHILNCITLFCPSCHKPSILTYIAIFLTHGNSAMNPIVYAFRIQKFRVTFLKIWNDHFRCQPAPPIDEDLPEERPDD
How it was run: (§1)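 Membranes from HEK-293 cells stably transfected with human A1, A2A or A3 receptor, pretreated with 1 U/ml ADA. Membranes are incubated 90 min at room temperature with gentle agitation. Tracer and buffer per receptor: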

[2] = molecular target: T2, Adenosine receptor A2b (Homo sapiens, UniProt P29275); experiment: Displacement of [3H]-MRS-1754 from human adenosine A2B receptor expressed in HEK293 cell membranes after 90 mins
T2 sequence (P29275 whole entry): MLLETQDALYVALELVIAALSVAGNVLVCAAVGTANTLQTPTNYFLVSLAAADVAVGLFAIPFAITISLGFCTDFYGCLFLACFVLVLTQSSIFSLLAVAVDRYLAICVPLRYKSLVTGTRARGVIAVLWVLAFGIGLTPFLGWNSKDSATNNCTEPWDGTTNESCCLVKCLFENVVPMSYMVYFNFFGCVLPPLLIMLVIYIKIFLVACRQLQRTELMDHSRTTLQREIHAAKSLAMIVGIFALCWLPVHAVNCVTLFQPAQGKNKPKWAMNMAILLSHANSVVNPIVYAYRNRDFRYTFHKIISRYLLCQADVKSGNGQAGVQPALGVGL
How it was run: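 Membranes from HEK-293 cells stably expressing human A2B, ADA-treated, incubated with 1.6 nM [3H]-MRS-1754 in 50 mM Tris pH 6.5, 5 mM MgCl2, 1 mM EDTA, 1 U/ml ADA. Incubation 90 min at room temperature. Filtration; nonspecific binding with 100 µM NECA. Eight compound concentrations, each in triplicate; Ki derived by fitting.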

[3] = molecular target: Adenosine receptor A2a (Homo sapiens) (UniProt P29274); experiment: Displacement of [3H]-ZM241385 from human adenosine A2A receptor expressed in HEK293 cell membranes at 0.1 uM after 90 mins relative to control; how it was run: as §1
[4] = molecular target: T3, Adenosine receptor A3 (Homo sapiens) (UniProt P0DMS8); experiment: Displacement of [3H]-HEMADO from human adenosine A3 receptor expressed in HEK293 cell membranes at 1 uM after 90 mins relative to control; how it was run: as §1
T3 sequence (whole entry): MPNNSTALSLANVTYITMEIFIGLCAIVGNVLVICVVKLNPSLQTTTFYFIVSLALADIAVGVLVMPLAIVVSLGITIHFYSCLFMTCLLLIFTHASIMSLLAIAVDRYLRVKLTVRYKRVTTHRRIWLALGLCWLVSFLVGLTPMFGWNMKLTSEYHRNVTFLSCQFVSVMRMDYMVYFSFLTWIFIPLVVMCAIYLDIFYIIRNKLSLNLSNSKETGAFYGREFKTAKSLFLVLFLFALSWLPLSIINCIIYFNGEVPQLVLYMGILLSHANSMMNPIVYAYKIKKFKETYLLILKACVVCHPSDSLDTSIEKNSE

Chain of Adenosine receptor A2a (Homo sapiens) (P29274 whole entry): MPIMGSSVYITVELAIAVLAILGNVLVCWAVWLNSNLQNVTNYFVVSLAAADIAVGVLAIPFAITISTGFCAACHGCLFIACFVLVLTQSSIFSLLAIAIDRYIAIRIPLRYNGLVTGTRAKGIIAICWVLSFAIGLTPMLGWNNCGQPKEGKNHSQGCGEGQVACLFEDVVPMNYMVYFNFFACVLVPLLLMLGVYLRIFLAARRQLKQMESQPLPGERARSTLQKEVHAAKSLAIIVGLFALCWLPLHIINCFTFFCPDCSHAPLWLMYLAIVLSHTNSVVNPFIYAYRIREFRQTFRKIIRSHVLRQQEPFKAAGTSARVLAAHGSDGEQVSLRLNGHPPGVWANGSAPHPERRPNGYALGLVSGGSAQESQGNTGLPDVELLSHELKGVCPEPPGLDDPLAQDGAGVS

Row | SMILES | inhibition [1] [%] | Ki ([2]; read-out: Ki) [nM] | inhibition [3] [%] | inhibition [4] [%] | Ki ([2]; hek293)
1 | CCCn1c(=O)[nH]c2nc(-c3cnn(CC#Cc4cccc(OC(F)(F)F)c4)c3)[nH]c2c1=O | 14 | 2.8 | 33 | 0 | 
2 | CCCn1c(=O)c2[nH]c(-c3ccc(OCC#Cc4ccc(F)cc4)cc3)nc2n(CCC)c1=O |  |  |  |  | Nd(Insoluble)
3 | CCCn1c(=O)[nH]c2nc(-c3cnn(CC#Cc4ccc(F)cc4)c3)[nH]c2c1=O | 77 | 1.6 | 55 | 0 | 
4 | CCCn1c(=O)c2[nH]c(-c3cnn(CC#Cc4ccccc4C(F)(F)F)c3)nc2n(CCC)c1=O | 52 | 29 | 29 | 25 | 
5 | CCCn1c(=O)c2[nH]c(-c3cnn(CC#Cc4ccccc4C(=O)OC)c3)nc2n(CCC)c1=O | 37 | 12 | 41 | 43 | 
6 | CCCn1c(=O)c2[nH]c(-c3cnn(CC#Cc4ccc(C(=O)O)cc4)c3)nc2n(CC)c1=O |  | 130 |  |  | 
7 | CCCn1c(=O)c2[nH]c(-c3cnn(CC#Cc4cccc(OC)c4)c3)nc2n(CCC)c1=O | 57 | 6.3 | 74 | 21 | 
8 | CCCn1c(=O)c2[nH]c(-c3cnn(CC#Cc4ccc(C#N)cc4)c3)nc2n(CCC)c1=O | 14 | 14 | 29 | 14 | 
9 | CCCn1c(=O)c2[nH]c(-c3cc(OCC#Cc4ccc(OC(F)(F)F)cc4)n(C)n3)nc2n(CCC)c1=O |  |  |  |  | Nd(Insoluble)
10 | CCCn1c(=O)c2[nH]c(-c3ccc(OCC#Cc4cccc(F)c4)cc3)nc2n(CCC)c1=O |  | > 1000 |  |  | 
11 | CCCn1c(=O)c2[nH]c(-c3cnn(CC#Cc4ccc(C(=O)OCC)cc4)c3)nc2n(CCC)c1=O | 80 | 3.5 | 19 | 27 | 
12 | CCCn1c(=O)c2[nH]c(-c3cnn(CC#Cc4ccc(C(F)(F)F)cc4)c3)nc2n(CCC)c1=O | 84 | 1.5 | 30 | 12 | 
13 | CCCn1c(=O)c2[nH]c(-c3cc(OCC#Cc4ccc(F)cc4)no3)nc2n(CCC)c1=O |  | 15 |  |  | 
14 | CCCn1c(=O)c2[nH]c(-c3cc(OCC#Cc4ccc(C(F)(F)F)cc4)no3)nc2n(CCC)c1=O |  |  |  |  | Nd(Insoluble)
15 | CCCn1c(=O)c2[nH]c(-c3cc(OCC#Cc4cccc(C(F)(F)F)c4)no3)nc2n(CCC)c1=O |  | > 600 |  |  | 
16 | CCCn1c(=O)c2[nH]c(-c3cnn(CC#Cc4ccc(OC(F)(F)F)cc4)c3)nc2n(CCC)c1=O | 92 | 5.5 | 51 | 37 | 
17 | CCCn1c(=O)c2[nH]c(-c3cnn(CC#Cc4ccc(OC(F)(F)F)cc4)c3)nc2n(CC)c1=O | 84 | 9.9 | 49 | 32 | 
18 | CCCn1c(=O)[nH]c2nc(-c3cnn(CC#Cc4cccc(C(=O)O)c4)c3)[nH]c2c1=O |  | 48 |  |  | 
19 | CCCn1c(=O)c2[nH]c(-c3cc(OCC#Cc4cccc(C(F)(F)F)c4)n(C)n3)nc2n(CCC)c1=O |  |  |  |  | Nd(Insoluble)
20 | CCCn1c(=O)c2[nH]c(-c3ccc(OCC#Cc4ccc(OC(F)(F)F)cc4)cc3)nc2n(CCC)c1=O |  | > 600 |  |  | 
21 | CCCn1c(=O)[nH]c2nc(-c3cnn(CC#Cc4ccc(C(F)(F)F)cc4)c3)[nH]c2c1=O | 89 | 1.3 | 39 | 15 | 
22 | CCCn1c(=O)[nH]c2nc(-c3cnn(CC#Cc4ccc(OC(F)(F)F)cc4)c3)[nH]c2c1=O | 88 | 1.6 | 46 | 17 | 
23 | CCCn1c(=O)[nH]c2nc(-c3cnn(CC#Cc4cccc(F)c4)c3)[nH]c2c1=O | 53 | 3 | 60 | 0 | 
24 | CCCn1c(=O)c2[nH]c(-c3cnn(CC#Cc4ccc(C(F)(F)F)cc4)c3)nc2n(CC)c1=O | 66 | 12 | 21 | 14 | 
25 | CCCn1c(=O)c2[nH]c(-c3ccc(OCC#Cc4ccc(C(F)(F)F)cc4)cc3)nc2n(CCC)c1=O |  |  |  |  | Nd(Insoluble)
26 | CCCn1c(=O)[nH]c2nc(-c3cnn(CC#Cc4cccc(C(F)(F)F)c4)c3)[nH]c2c1=O | 26 | 2.2 | 39 | 0 | 
27 | CCCn1c(=O)c2[nH]c(-c3cc(OCC#Cc4cccc(OC(F)(F)F)c4)no3)nc2n(CCC)c1=O |  | > 600 |  |  | 
28 | CCCn1c(=O)c2[nH]c(-c3ccc(OCC#Cc4cccc(OC(F)(F)F)c4)cc3)nc2n(CCC)c1=O |  |  |  |  | Nd(Insoluble)
29 | CCCn1c(=O)c2[nH]c(-c3cc(OCC#Cc4cccc(F)c4)no3)nc2n(CCC)c1=O |  | 55 |  |  | 
30 | CCCn1c(=O)c2[nH]c(-c3cnn(CC#Cc4cccc(C(=O)O)c4)c3)nc2n(CC)c1=O |  | 190 |  |  | 

Second part, the compound after the results:

Row | inhibition [1] [%] | Ki ([2]; read-out: Ki) [nM] | inhibition [3] [%] | inhibition [4] [%] | Ki ([2]; hek293) | SMILES
31 | 71 | 200 | 59 | 69 |  | CCCn1c(=O)c2[nH]c(-c3cnn(CC#CCN(CC)CC)c3)nc2n(CCC)c1=O
32 | 55 | 83 | 73 | 79 |  | CCCn1c(=O)c2[nH]c(-c3cnn(CC#CCN4CCN(C)CC4)c3)nc2n(CCC)c1=O
33 |  | 100 |  |  |  | CCCn1c(=O)c2[nH]c(-c3cnn(CC#CC4(O)CCCCC4)c3)nc2n(CCC)c1=O
34 | 57 | 5 | 55 | 9 |  | CCCn1c(=O)c2[nH]c(-c3cnn(CC#Cc4cccc(C)c4)c3)nc2n(CCC)c1=O
35 | 28 | 330 | 39 | 51 |  | CCCn1c(=O)c2[nH]c(-c3cnn(CC#CCN4CCOCC4)c3)nc2n(CCC)c1=O
36 | 69 | 12 | 10 | 31 |  | CCCn1c(=O)c2[nH]c(-c3cnn(CC#CCN4CCN(c5cccc(C(F)(F)F)c5)CC4)c3)nc2n(CCC)c1=O
37 |  | 79 |  |  |  | CCCn1c(=O)c2[nH]c(-c3cnn(CC#CC4(O)CCCC4)c3)nc2n(CCC)c1=O
38 | 70 | 6.5 | 33 | 0 |  | CCCn1c(=O)c2[nH]c(-c3cnn(CC#Cc4ccc(C)cc4)c3)nc2n(CCC)c1=O
39 | 105 | 5.9 | 66 | 19 |  | CCCn1c(=O)c2[nH]c(-c3cnn(CC#Cc4ccc(F)cc4)c3)nc2n(CCC)c1=O
40 | 52 | 3.7 | 84 | 0 |  | CCCn1c(=O)c2[nH]c(-c3cnn(CC#Cc4cccc(C#N)c4)c3)nc2n(CCC)c1=O
41 | 42 | 23 | 60 |  |  | CC#CCn1cc(-c2nc3c([nH]2)c(=O)n(CCC)c(=O)n3CCC)cn1
42 | 66 | 120 | 67 | 59 |  | CCCn1c(=O)c2[nH]c(-c3cnn(CC#CCN4CCCC4)c3)nc2n(CCC)c1=O
43 | 64 | 140 | 74 | 73 |  | CCCn1c(=O)c2[nH]c(-c3cnn(CC#CCN4CCCCC4)c3)nc2n(CCC)c1=O
44 | 19 | 17.6 | 44 | 25 |  | CCCn1c(=O)c2[nH]c(-c3cnn(CC#Cc4ccc(C(=O)O)cc4)c3)nc2n(CCC)c1=O
